OX1R antag-1: OX1R (HCRTR1) antagonists, primary screen, fluorescence, CHO/OX1R cells, Fluo-8 calcium, orexin A | 330,000 compounds, 0.43% hits | Orexin/Hypocretin receptor type 1 (Homo sapiens), O43613 | inhibition, % at 5 µM | Fluo-8 calcium fluorescence;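 active = inhibition above its plate's threshold, mean inhibition of all tested compounds on the plate plus 3 SD, cut at about 37% in these data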;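 note: 0% = orexin A challenge wells and 100% = SB-334867-A antagonist wells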
Target sequence (O43613 whole entry, looked up): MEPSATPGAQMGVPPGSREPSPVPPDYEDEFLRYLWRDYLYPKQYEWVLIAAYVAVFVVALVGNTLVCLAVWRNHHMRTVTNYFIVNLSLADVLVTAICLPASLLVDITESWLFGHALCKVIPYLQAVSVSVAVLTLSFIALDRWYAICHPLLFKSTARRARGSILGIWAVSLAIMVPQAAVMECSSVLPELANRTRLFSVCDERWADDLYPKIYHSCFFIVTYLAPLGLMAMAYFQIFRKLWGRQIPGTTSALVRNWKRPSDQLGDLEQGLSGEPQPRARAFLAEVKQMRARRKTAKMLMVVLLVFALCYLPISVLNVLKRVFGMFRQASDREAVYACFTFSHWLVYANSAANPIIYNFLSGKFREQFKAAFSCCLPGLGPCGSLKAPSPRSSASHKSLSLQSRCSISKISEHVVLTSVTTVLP
CHO parental Ca: ATP-evoked calcium signal inhibitors, parental CHO, primary screen, counter-screen for OX1R antagonist project, cell-based, fluorescence, Fluo-8 calcium dye; parental CHO-K1, ATP-induced calcium, Fluo-8 fluorescence; inhibition, % at 5.6 µM; 330,000 compounds, 0.63% hits; AID 463079, 2010;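 active = inhibition above that plate's mean sample inhibition plus 3 SD, cut at about 26% in these data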;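 note: 0% = ATP-challenged DMSO wells and 100% = DMSO wells without ATP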
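Test system: untransfected parental CHO cell line; also added: ATP stimulus; dosing: 5.6 µM, single dose; signal: calcium-sensitive Fluo-8 fluorescence; measure: percent inhibition of ATP-evoked calcium rise, normalized to controls; benchmarks: low control ATP plus DMSO, high control DMSO only; replication: one well per compound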
GPR7 antagonist: GPR7 receptor antagonists, primary screen, cell-based, fluorescence, single concentration. Neuropeptides B/W receptor type 1 (Homo sapiens), P48145. GPR7-expressing cells, fluorescence antagonist assay. inhibition, % at 4.4 µM. 290,000 compounds, 1.1% hits. AID 1861, 2009; in the data active = inhibition above about 16%, passing the limit was not always enough;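 note: cells stimulated with the agonist NPW; 0% = agonist with vehicle and 100% = vehicle without agonist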
OX1R antag-2: antagonists of human orexin 1 receptor (OX1R). Orexin/Hypocretin receptor type 1 (Homo sapiens), O43613. 330,000 compounds, 1.8% hits. inhibition, % at 6.6 µM. OX1R-expressing cells, FRET antagonist read-out; in the data active = inhibition mostly above about 38%, no sharp cut-off; inactive = mostly below about 40%;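 note: 0% = agonist challenge alone and 100% = reference antagonist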
TAAR1 ag: human TAAR1 agonists, primary screen, Fluo-8 calcium fluorescence, CHO RD-HGA16 cells; Trace amine-associated receptor 1 (Homo sapiens), Q96RJ0; vehicle wells 0%, saturating PEA agonist 100%; activation, % at 3 µM; 360,000 compounds, 0.99% hits; AID 624467, 2012;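 active = activation above the mean activation of all test compounds in the run plus 3 SD, cut at about 38% in these data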
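System: CHO RD-HGA16 cells carrying human TAAR1 plus Gα16; Incubation: 17-24 h seeding, 75 min 37 °C dye, 30 min RT; Measured by: Fluo-8 fluorescence, 5 s baseline then 140 s kinetic read; Control set: DMSO and PEA EC100; Replication: single well for each compound.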
TAAR1 antagonist: human TAAR1 antagonists, primary screen, Fluo-8 calcium fluorescence, CHO RD-HGA16 cells; Trace amine-associated receptor 1 (Homo sapiens), Q96RJ0; antagonist; inhibition, % at 3 µM; 360,000 compounds, 1.5% hits;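 active = inhibition above a per-plate cutoff, the mean inhibition of test compounds on that plate plus 3 SD, cut at about 49% in these data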;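 note: 0% = DMSO plus EC80 beta-PEA response and 100% = DMSO alone without agonist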
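Test system: CHO RD-HGA16 cells bearing hTAAR1 | Reagent: β-PEA, EC80 | Compound dosing: 3 µM, single point | Schedule: Dye loading 75 min at 37 °C, then 30 min room temperature | Signal: Calcium fluorescence with Fluo-8 | Evaluation: Percent inhibition of PEA-evoked calcium signal, max/basal emission ratio | Control set: DMSO-only wells and EC80 β-PEA-stimulated wells | Repeats: Singlicate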
* hit, by the source's call. The list is not random: actives were taken first. Their share in the collection is about 4.6%.

`O=C(c1nc[nH]c1C(=O)N1CCc2ccccc2C1)N1CCc2ccccc2C1` gave OX1R antag-1 4, CHO parental Ca -8, OX1R antag-2 12, TAAR1 ag 38* and TAAR1 antagonist 48.
`O=[N+]([O-])c1cccc(Nc2c([N+](=O)[O-])ccc3nonc23)c1` gave OX1R antag-1 -10, CHO parental Ca -4, GPR7 antagonist -11, OX1R antag-2 -9, TAAR1 ag 2 and TAAR1 antagonist -17.
Screening COCc1c(C(=O)NCC2COc3ccccc3O2)oc2ccccc12 (centres undefined) returned OX1R antag-1 7, CHO parental Ca -26, OX1R antag-2 68*, TAAR1 ag -1 and TAAR1 antagonist -7.
`Cc1ccc(NC(=S)N/N=C2\CCCCC2C)cc1` (centres undefined) gave OX1R antag-1 -23, CHO parental Ca -12, GPR7 antagonist -9, OX1R antag-2 8, TAAR1 ag -2 and TAAR1 antagonist 12.
CCOc1ccc(S(=O)(=O)Nc2cnc3ccccc3c2)cc1 was read as OX1R antag-1 -4, CHO parental Ca 35*, GPR7 antagonist -4, OX1R antag-2 28, TAAR1 ag 4 and TAAR1 antagonist 16.
`CCN(C1CCCCC1)S(=O)(=O)c1ccc(S(=O)(=O)NCc2ccncc2)cc1` gave OX1R antag-1 0, CHO parental Ca 6, GPR7 antagonist 21*, OX1R antag-2 34, TAAR1 ag 18 and TAAR1 antagonist 1.
Screening COc1cccc(C(=O)C[n+]2cccc3cc(OC)ccc32)c1 returned OX1R antag-1 -17, CHO parental Ca -13, OX1R antag-2 34*, TAAR1 ag 4 and TAAR1 antagonist -11.
`O=C1c2cc([N+](=O)[O-])ccc2-c2ncccc21` gave OX1R antag-1 -15, CHO parental Ca 3, GPR7 antagonist -10, OX1R antag-2 67*, TAAR1 ag 0 and TAAR1 antagonist -11.
CC(C)(C)C(=O)O/N=C(\N)c1ccc([N+](=O)[O-])s1 was read as OX1R antag-1 -2, CHO parental Ca -4, GPR7 antagonist -5, OX1R antag-2 19, TAAR1 ag 17 and TAAR1 antagonist 3.
`CC(C)OCCCn1c(=N)c(C(N)=S)cc2c(=O)n3ccccc3nc21` gave OX1R antag-1 -34, CHO parental Ca -24, GPR7 antagonist 3, OX1R antag-2 75*, TAAR1 ag 2 and TAAR1 antagonist 4.
Screening CCOc1ccccc1NC(=S)N1CCCc2ccccc21 returned OX1R antag-1 -10, CHO parental Ca 9, GPR7 antagonist -4, OX1R antag-2 0, TAAR1 ag 0 and TAAR1 antagonist -10.
`Cc1ccc(-c2nc3ccc([N+](=O)[O-])cc3[nH]2)cc1` gave OX1R antag-1 -6, CHO parental Ca -11, GPR7 antagonist 54*, OX1R antag-2 48, TAAR1 ag 14 and TAAR1 antagonist 0.
`O=[N+]([O-])c1cccc(NC(=S)NCCc2ccccc2)c1` gave OX1R antag-1 -20, CHO parental Ca 17, GPR7 antagonist -5, OX1R antag-2 53*, TAAR1 ag 10 and TAAR1 antagonist 23.
For COc1ccc(-c2csc(NC(=O)[C@H](C)N3C(=O)C4CC=CCC4C3=O)n2)cc1OC (some centres undefined) the results were OX1R antag-1 11, CHO parental Ca 2, OX1R antag-2 20, TAAR1 ag 16 and TAAR1 antagonist 47.
`c1ccc(-n2nc3c(ccc4cnnc43)[nH]2)cc1` gave OX1R antag-1 16, CHO parental Ca -11, GPR7 antagonist -12, OX1R antag-2 61, TAAR1 ag 8 and TAAR1 antagonist 3.
`COc1ccc(CC(=O)Nc2ccc(C(C)=O)cc2)cc1` gave OX1R antag-1 -72, CHO parental Ca -4, GPR7 antagonist 25*, OX1R antag-2 21, TAAR1 ag 0 and TAAR1 antagonist 7.
CCCCn1c(N)c(N(CC)C(=O)c2ccc(Cl)c(Cl)c2)c(=O)[nH]c1=O was read as OX1R antag-1 -16, CHO parental Ca -3, GPR7 antagonist -2, OX1R antag-2 14, TAAR1 ag 6 and TAAR1 antagonist -21.
For COC(=O)c1sc(N2CCN(c3ccc(Cl)cc3)CC2)nc1N the results were OX1R antag-1 19, CHO parental Ca 44*, GPR7 antagonist 15, OX1R antag-2 21, TAAR1 ag 5 and TAAR1 antagonist 21.
`C=CCN(CC=C)C(=S)Nc1ccc(OC)c(OC)c1` gave OX1R antag-1 -6, CHO parental Ca -11, GPR7 antagonist -4, OX1R antag-2 16, TAAR1 ag 5 and TAAR1 antagonist 4.
`CCOC(=O)N1CCN(CC(O)COc2cc(C)cc(C)c2)CC1` (centres undefined) gave OX1R antag-1 -10, CHO parental Ca -6, GPR7 antagonist -17, OX1R antag-2 -8, TAAR1 ag 1 and TAAR1 antagonist 1.
For C=CCNc1nc(C(=O)OCC(=O)NCc2ccccc2OC)cs1 the results were OX1R antag-1 -5, CHO parental Ca -32, OX1R antag-2 6, TAAR1 ag 0 and TAAR1 antagonist -2.
For COCC(C)NC(C(=O)Nc1ccc(Cl)c([N+](=O)[O-])c1)c1ccccc1 (centres undefined) the results were OX1R antag-1 -18, CHO parental Ca 81*, GPR7 antagonist -5, OX1R antag-2 11, TAAR1 ag -1 and TAAR1 antagonist -16.
Screening Cc1ccc(Nc2cccccc2=O)cc1 returned OX1R antag-1 -8, CHO parental Ca -8, GPR7 antagonist -8, OX1R antag-2 11, TAAR1 ag 10 and TAAR1 antagonist -1.
Screening CCOc1ccc(NC(=O)Cn2sc3nc(C)cc(C)c3c2=O)cc1 returned OX1R antag-1 52*, CHO parental Ca 46*, GPR7 antagonist -10 and OX1R antag-2 5.
`c1ccc(Nc2nc(-c3ccccc3)ns2)cc1` gave OX1R antag-1 -13, CHO parental Ca -3, GPR7 antagonist -8, OX1R antag-2 49*, TAAR1 ag 9 and TAAR1 antagonist 17.

Screening data deposited in PubChem by The Scripps Research Institute Molecular Screening Center.
